Experimental data from ChEMBL document CHEMBL1795280, “Design, synthesis and activity of a potent, selective series of N-aryl pyridinone inhibitors of p38 kinase” (Bioorg Med Chem Lett, 2011).
Active and inactive are the calls of the source. No cut-off for these calls is given here.

Assays:
[1] = biological target: T1, Mitogen-activated protein kinase 14 (Homo sapiens, UniProt Q16539); test: Inhibition of p38alpha assessed as phosphorylation of […] after 60 mins by fluorescence assay
Summary of the method: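 Cascade assay in which activated p38α (6 pM final) activates unactivated MK2 (1 nM), which phosphorylates FITC-labelled Hsp27 peptide (1 nM) with […]. Inhibitor 0.2–10,000 nM. Room temperature, 60 min, EDTA quench. Phospho-peptide quantified by Caliper LabChip; IC50.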

PBMC = test: Antiinflammatory activity in human PBMC assessed as inhibition of LPS-induced TNFalpha production treated 1 hr before LPS challenge measured after 18 hrs; format: functional, cell-based
Summary of the method: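 PBMCs isolated by Ficoll from heparinized blood of two healthy donors, in DMEM with 5% endotoxin-free FBS, 2.5 × 10⁵ cells/well. Pretreated 1 h with compound (0.0001–25 µM range), then stimulated 18 h with 22 ng/ml LPS. Final DMSO 0.25%. Secreted TNFα measured by MSD; IC50 reported.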

[2] = Metabolic stability in human liver microsomes assessed as compound remaining at 2 uM after 45 mins by LC/MS analysis; format: ADME, Microsome; conditions: read-out: Stability
[3] = Metabolic stability in rat liver microsomes assessed as compound remaining at 2 uM after 45 mins by LC/MS analysis; format: ADME, Microsome; conditions: read-out: Stability
[4] = Clearance in iv and po dosed Sprague-Dawley rat; format: ADME, organism-based; conditions: in vivo
[5] = Half life in iv and po dosed Sprague-Dawley rat; format: ADME, organism-based; conditions: in vivo
[6] = Bioavailability in iv and po dosed Sprague-Dawley rat; format: ADME, organism-based; conditions: in vivo
Rattus norvegicus [7] = test: Antiinflammatory activity in Lewis rat assessed as inhibition of LPS-induced TNFalpha production at 5 mg/kg, po administered 4 hrs before LPS challenge by ELISA; format: functional
Summary of the method: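 Adult male Lewis rats (225–250 g), fasted 18 h with free access to water. Compound or vehicle given by oral gavage (1 mL). LPS (E. coli 0111:B4) given 1 mg/kg i.v. in saline 2, 4 or 6 h later. Serum taken by cardiac puncture 90 min after LPS. TNFα quantified against a recombinant rat TNF standard curve with a four-parameter fit. Two vehicle groups per experiment, three experiments.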

[8] = Solubility of the compound; format: physicochemical
[9] = biological target: Tyrosine-protein kinase BTK (Homo sapiens) (UniProt Q06187); test: Inhibition of BTK at 10 uM
Rattus norvegicus [10] = test: Antiarthritic activity in Lewis rat assessed as inhibition of streptococal cell wall-induced increase of paw volume at 60 mg/kg, po qd for 10 days administered 10 days after streptococal cell wall challenge by displacement plethysmometer analysis; format: functional; conditions: 240 h
Summary of the method: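 Female Lewis rats given intraperitoneal group A streptococcal cell wall peptidoglycan-polysaccharide ([…] bodyweight). Only animals developing the acute phase were treated. Oral gavage (0.5 mL) daily from day 10 to day 21 post-SCW, with methylcellulose/Tween 20 vehicle as comparison. Four to eight animals per group, two paw volumes per animal. Paw volume measured on day 21 by water displacement plethysmometer.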

[11] = biological target: Cyclin-dependent kinase 2 (Homo sapiens) (UniProt P24941); test: Inhibition of CDK2 at 10 uM
[12] = biological target: Aurora kinase A (Homo sapiens) (UniProt O14965); test: Inhibition of AURKA at 10 uM
[13] = biological target: Epidermal growth factor receptor (Homo sapiens) (UniProt P00533); test: Inhibition of EGFR at 10 uM
Sequence of Epidermal growth factor receptor (Homo sapiens) (P00533 whole entry): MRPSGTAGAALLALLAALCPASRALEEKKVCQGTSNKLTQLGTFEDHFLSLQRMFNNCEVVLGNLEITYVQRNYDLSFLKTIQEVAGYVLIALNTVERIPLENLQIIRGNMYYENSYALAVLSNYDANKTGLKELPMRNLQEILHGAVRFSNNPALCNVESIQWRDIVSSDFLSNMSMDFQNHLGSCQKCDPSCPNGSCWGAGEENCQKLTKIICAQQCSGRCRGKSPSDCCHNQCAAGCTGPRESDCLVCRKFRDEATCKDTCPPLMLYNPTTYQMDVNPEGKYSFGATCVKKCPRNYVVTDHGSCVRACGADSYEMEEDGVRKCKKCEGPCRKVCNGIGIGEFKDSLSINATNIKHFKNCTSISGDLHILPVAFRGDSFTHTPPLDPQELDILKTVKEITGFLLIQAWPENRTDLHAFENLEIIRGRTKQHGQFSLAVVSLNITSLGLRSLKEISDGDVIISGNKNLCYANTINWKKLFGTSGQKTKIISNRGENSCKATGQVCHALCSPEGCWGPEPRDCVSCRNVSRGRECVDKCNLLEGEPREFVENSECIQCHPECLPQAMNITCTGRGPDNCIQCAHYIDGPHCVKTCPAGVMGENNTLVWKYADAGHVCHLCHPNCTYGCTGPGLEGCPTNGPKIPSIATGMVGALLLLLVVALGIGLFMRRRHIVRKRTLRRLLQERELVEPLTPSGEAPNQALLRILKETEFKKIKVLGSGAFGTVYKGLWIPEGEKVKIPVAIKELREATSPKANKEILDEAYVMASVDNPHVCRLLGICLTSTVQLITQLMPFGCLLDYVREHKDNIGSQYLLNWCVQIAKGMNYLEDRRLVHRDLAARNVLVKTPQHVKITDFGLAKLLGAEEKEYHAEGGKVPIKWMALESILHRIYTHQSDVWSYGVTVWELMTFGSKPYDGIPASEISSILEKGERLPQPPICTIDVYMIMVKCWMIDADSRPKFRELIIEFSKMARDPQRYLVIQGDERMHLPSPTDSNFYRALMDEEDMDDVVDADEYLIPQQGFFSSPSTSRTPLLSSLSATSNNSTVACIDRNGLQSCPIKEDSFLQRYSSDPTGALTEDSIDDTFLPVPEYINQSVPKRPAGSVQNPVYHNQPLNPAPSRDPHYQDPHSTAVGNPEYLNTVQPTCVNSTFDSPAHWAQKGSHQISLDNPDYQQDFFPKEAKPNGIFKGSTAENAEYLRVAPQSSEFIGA

[14] = biological target: Vascular endothelial growth factor receptor 1 (Homo sapiens) (UniProt P17948); test: Inhibition of FLT1 at 10 uM
Sequence of Vascular endothelial growth factor receptor 1 (Homo sapiens) (P17948 whole entry): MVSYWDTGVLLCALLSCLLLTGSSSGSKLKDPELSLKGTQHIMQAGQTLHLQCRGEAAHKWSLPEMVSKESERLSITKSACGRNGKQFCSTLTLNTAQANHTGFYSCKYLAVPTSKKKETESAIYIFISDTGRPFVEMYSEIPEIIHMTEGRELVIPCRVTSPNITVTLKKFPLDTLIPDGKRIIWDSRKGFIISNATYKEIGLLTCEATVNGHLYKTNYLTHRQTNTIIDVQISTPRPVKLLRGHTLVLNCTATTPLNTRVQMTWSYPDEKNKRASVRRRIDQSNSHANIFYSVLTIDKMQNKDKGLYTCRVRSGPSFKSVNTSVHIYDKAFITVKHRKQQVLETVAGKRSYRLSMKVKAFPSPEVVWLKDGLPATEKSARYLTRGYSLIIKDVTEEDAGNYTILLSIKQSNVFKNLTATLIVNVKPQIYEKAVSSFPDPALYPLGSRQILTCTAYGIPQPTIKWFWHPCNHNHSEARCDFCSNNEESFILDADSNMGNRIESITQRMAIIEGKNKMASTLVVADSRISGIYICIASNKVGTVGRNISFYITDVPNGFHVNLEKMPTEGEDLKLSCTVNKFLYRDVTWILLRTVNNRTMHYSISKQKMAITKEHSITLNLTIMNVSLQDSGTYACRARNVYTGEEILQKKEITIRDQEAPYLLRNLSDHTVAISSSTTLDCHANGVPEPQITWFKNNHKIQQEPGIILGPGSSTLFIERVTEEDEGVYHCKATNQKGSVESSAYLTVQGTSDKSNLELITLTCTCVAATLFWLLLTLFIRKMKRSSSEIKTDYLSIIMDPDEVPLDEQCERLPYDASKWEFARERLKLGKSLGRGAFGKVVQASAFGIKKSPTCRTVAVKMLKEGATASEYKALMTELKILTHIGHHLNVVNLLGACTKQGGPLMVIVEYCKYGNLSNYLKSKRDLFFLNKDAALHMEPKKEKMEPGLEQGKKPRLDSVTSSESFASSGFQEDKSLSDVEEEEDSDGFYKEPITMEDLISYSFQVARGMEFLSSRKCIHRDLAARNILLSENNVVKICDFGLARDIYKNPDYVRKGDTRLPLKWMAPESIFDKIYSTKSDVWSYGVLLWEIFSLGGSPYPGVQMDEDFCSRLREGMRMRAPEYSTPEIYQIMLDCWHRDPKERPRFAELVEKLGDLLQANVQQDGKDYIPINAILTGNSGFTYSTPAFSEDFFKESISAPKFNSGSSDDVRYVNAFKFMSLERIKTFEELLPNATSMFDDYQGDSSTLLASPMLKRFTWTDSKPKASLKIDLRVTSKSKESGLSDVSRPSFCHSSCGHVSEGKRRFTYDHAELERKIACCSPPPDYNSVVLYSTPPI

[15] = biological target: Mitogen-activated protein kinase 3 (Homo sapiens) (UniProt P27361); test: Inhibition of ERK1 at 10 uM
[16] = biological target: Serine/threonine-protein kinase mTOR (Homo sapiens) (UniProt P42345); test: Inhibition of mTOR at 10 uM
[17] = biological target: Inhibitor of nuclear factor kappa-B kinase subunit beta (Homo sapiens) (UniProt O14920); test: Inhibition of IKK-beta at 10 uM
Sequence of Inhibitor of nuclear factor kappa-B kinase subunit beta (Homo sapiens) (O14920 whole entry): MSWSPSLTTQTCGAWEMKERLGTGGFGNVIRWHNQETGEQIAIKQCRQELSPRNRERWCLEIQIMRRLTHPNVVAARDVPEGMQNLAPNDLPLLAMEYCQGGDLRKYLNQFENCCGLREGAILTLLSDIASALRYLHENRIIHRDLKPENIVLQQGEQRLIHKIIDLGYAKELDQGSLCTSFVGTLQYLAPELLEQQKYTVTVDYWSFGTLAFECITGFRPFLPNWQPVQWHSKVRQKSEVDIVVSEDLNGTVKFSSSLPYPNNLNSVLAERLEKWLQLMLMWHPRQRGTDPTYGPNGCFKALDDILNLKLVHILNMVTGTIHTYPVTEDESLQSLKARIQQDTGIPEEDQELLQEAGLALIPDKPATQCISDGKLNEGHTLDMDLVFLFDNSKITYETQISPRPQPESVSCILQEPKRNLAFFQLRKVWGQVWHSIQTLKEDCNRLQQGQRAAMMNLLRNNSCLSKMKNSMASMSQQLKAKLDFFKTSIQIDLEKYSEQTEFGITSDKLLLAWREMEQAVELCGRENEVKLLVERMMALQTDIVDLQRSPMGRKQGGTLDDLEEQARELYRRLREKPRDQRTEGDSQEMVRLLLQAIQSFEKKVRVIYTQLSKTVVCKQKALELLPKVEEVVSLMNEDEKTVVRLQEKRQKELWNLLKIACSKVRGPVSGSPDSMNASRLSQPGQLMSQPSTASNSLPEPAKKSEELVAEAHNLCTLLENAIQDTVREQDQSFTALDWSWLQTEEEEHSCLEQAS

[18] = biological target: Interleukin-1 receptor-associated kinase 4 (Homo sapiens) (UniProt Q9NWZ3); test: Inhibition of IRAK4 at 10 uM
[19] = biological target: Tyrosine-protein kinase JAK1 (Homo sapiens) (UniProt P23458); test: Inhibition of JAK1 at 10 uM
[20] = biological target: Tyrosine-protein kinase JAK2 (Homo sapiens) (UniProt O60674); test: Inhibition of JAK2 at 10 uM
[21] = biological target: Tyrosine-protein kinase JAK3 (Homo sapiens) (UniProt P52333); test: Inhibition of JAK3 at 10 uM
[22] = biological target: Non-receptor tyrosine-protein kinase TYK2 (Homo sapiens) (UniProt P29597); test: Inhibition of TYK2 at 10 uM
[23] = biological target: Vascular endothelial growth factor receptor 2 (Homo sapiens) (UniProt P35968); test: Inhibition of VEGFR2 at 10 uM
[24] = biological target: Tyrosine-protein kinase Lck (Homo sapiens) (UniProt P06239); test: Inhibition of LCK at 10 uM
[25] = biological target: Dual specificity mitogen-activated protein kinase kinase 1 (Homo sapiens) (UniProt Q02750); test: Inhibition of MEK1 at 10 uM
Sequence of Dual specificity mitogen-activated protein kinase kinase 1 (Homo sapiens) (Q02750 whole entry): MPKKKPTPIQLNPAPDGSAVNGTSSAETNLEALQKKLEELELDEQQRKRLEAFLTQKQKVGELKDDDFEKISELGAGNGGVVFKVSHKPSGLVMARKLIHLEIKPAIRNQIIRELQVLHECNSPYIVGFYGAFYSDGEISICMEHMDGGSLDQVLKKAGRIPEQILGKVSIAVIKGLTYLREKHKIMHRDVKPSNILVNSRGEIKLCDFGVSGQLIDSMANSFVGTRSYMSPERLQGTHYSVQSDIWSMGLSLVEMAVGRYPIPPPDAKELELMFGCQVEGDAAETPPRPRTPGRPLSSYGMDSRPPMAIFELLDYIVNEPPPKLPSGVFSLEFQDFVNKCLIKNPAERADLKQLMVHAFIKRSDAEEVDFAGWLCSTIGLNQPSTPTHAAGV

[26] = biological target: Mitogen-activated protein kinase 13 (Homo sapiens) (UniProt O15264); test: Inhibition of p38delta at 10 uM
[27] = biological target: Mitogen-activated protein kinase 12 (Homo sapiens) (UniProt P53778); test: Inhibition of p38-gamma at 10 uM
[28] = Inhibition of JNK at 10 uM
[29] = biological target: MAP kinase-activated protein kinase 2 (Homo sapiens) (UniProt P49137); test: Inhibition of MK2 at 10 uM
[30] = biological target: High affinity nerve growth factor receptor (Homo sapiens) (UniProt P04629); test: Inhibition of TRKA at 10 uM
Sequence of High affinity nerve growth factor receptor (Homo sapiens) (P04629 33-796 limits assumed): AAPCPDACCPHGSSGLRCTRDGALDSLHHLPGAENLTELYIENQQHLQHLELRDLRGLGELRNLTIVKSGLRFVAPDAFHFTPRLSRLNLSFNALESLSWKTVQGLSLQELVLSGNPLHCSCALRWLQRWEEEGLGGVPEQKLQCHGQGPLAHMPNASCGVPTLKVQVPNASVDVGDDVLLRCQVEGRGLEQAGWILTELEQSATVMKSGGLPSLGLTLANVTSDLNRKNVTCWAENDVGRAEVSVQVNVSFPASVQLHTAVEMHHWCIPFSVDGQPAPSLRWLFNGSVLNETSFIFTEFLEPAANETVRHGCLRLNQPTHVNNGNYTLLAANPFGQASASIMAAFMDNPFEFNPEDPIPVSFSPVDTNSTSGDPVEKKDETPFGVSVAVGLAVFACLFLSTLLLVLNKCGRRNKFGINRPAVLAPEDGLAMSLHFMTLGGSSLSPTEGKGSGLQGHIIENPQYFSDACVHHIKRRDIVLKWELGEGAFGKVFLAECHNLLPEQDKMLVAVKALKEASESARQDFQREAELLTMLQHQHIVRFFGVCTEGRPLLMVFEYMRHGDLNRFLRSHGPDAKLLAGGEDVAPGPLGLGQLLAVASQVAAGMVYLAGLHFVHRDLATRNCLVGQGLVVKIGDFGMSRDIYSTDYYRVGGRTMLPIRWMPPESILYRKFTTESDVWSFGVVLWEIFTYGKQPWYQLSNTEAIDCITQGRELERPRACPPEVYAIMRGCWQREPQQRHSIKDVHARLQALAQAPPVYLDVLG

[31] = Inhibition of PDGFR at 10 uM
[32] = biological target: RAF proto-oncogene serine/threonine-protein kinase (Homo sapiens) (UniProt P04049); test: Inhibition of c-RAF at 10 uM
[33] = biological target: Rho-associated protein kinase 1 (Homo sapiens) (UniProt Q13464); test: Inhibition of ROCK1 at 10 uM
[34] = biological target: Rho-associated protein kinase 2 (Homo sapiens) (UniProt O75116); test: Inhibition of ROCK2 at 10 uM
[35] = biological target: Tyrosine-protein kinase ZAP-70 (Homo sapiens) (UniProt P43403); test: Inhibition of ZAP70 at 10 uM
[36] = biological target: T1, Mitogen-activated protein kinase 14; test: Inhibition of p38alpha at 10 uM
[37] = biological target: Mitogen-activated protein kinase 11 (Homo sapiens) (UniProt Q15759); test: Inhibition of p38beta at 10 uM

T1 sequence (Q16539 whole entry): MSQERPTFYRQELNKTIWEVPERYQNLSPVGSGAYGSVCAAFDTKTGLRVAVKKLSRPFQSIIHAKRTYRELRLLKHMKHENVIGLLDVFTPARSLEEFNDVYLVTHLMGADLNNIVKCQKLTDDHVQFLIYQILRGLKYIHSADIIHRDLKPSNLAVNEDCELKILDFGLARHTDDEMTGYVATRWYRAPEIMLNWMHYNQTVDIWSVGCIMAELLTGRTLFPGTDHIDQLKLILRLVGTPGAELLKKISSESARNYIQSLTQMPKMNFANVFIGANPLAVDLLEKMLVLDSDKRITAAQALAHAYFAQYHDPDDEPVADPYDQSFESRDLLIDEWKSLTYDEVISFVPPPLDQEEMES

Cc1cc(OCc2ccc(F)cc2F)c(Br)c(=O)n1-c1c(F)cccc1F
IC50 [1]: 3 nM | IC50 (PBMC): 22 nM | remaining at 0.75 h, 2 µM [2]: 60% | remaining at 0.75 h, 2 µM [3]: 80% | clearance [4]: 28.7 mL/min/kg | half-life [5]: 114 min | bioavailability [6]: 19% | inhibition in vivo at 5 mg/kg (Rattus norvegicus [7]): 38% | solubility [8]: < 10 µg/mL

Cc1cc(OCc2ccc(F)cc2F)c(Br)c(=O)n1-c1cccc(CNC(=O)CN)c1
IC50 [1]: 261 nM

Cc1cc(OCc2ccc(F)cc2F)c(Br)c(=O)n1-c1ccc(CN)cc1
IC50 [1]: 51 nM

Cc1cc(OCc2ccc(F)cc2F)c(Br)c(=O)n1-c1cccc(CN)c1
IC50 [1]: 681 nM

Cc1cc(OCc2ccc(F)cc2F)c(Cl)c(=O)n1-c1c(F)cc(N2CCN(C)CC2)cc1F
IC50 [1]: 23 nM

Cc1cc(OCc2ccc(F)cc2)c(Br)c(=O)n1-c1c(Cl)cccc1Cl
IC50 [1]: 6 nM

CN(C)Cc1cc(OCc2ccc(F)cc2F)c(Cl)c(=O)n1-c1c(F)cccc1F
IC50 [1]: 8 nM

Cc1cc(OCc2ccc(F)cc2F)c(Br)c(=O)n1-c1ccc(CNC(=O)CO)cc1
IC50 [1]: 20 nM | IC50 (PBMC): 91 nM | remaining at 0.75 h, 2 µM [2]: 88% | remaining at 0.75 h, 2 µM [3]: 83% | inhibition in vivo at 5 mg/kg (Rattus norvegicus [7]): 43%

Cc1cc(OCc2ccc(F)cc2F)c(Br)c(=O)n1-c1cccc(CNC(N)=O)c1
IC50 [1]: 251 nM

Cc1cc(OCc2ccccc2)c(Br)c(=O)n1-c1c(Cl)cccc1Cl
IC50 [1]: 30 nM

Cc1cc(OCc2ccc(F)cc2F)c(Br)c(=O)n1-c1ccc(C(=O)N(C)C)cc1
IC50 [1]: 746 nM

CNC(=O)c1ccc(-n2c(C)cc(OCc3ccc(F)cc3F)c(Br)c2=O)cc1
IC50 [1]: 126 nM

Cc1cc(OCc2ccc(F)cc2F)c(Br)c(=O)n1-c1c(F)cc(OCC(N)=O)cc1F
IC50 [1]: 3 nM

O=c1c(Br)c(OCc2ccc(F)cc2F)cc(CO)n1-c1c(F)cccc1F
IC50 [1]: 5 nM | IC50 (PBMC): 25 nM | remaining at 0.75 h, 2 µM [2]: 39% | remaining at 0.75 h, 2 µM [3]: 65% | clearance [4]: 4 mL/min/kg | half-life [5]: 534 min | bioavailability [6]: 19% | inhibition in vivo at 5 mg/kg (Rattus norvegicus [7]): 93% | solubility [8]: < 10 µg/mL

O=c1c(Br)c(OCc2ccc(F)cc2F)cc(CN2CCOCC2)n1-c1c(F)cccc1F
IC50 [1]: 9 nM

Cc1cc(OCc2ccc(F)cc2F)c(Br)c(=O)n1-c1cccc(CNC(=O)CO)c1
IC50 [1]: 175 nM

Cc1cc(OCc2ccc(F)cc2F)c(Br)c(=O)n1-c1c(F)cc(O)cc1F
IC50 [1]: 15 nM

Cc1cc(OCc2ccc(F)cc2F)c(Br)c(=O)n1-c1ccc(CNC(=O)CN)cc1
IC50 [1]: 15 nM | IC50 (PBMC): 118 nM | remaining at 0.75 h, 2 µM [2]: 97% | remaining at 0.75 h, 2 µM [3]: 91% | inhibition in vivo at 5 mg/kg (Rattus norvegicus [7]): 64%

O=c1c(Cl)c(OCc2ccc(F)cc2F)cc(CO)n1-c1c(F)cccc1F
inhibition [9]: < 50% | IC50 [1]: 8 nM | IC50 (PBMC): 45 nM | remaining at 0.75 h, 2 µM [2]: 70% | remaining at 0.75 h, 2 µM [3]: 69% | clearance [4]: 5.9 mL/min/kg | half-life [5]: 90 min | bioavailability [6]: 32% | inhibition in vivo at 5 mg/kg (Rattus norvegicus [7]): 81% | solubility [8]: < 10 µg/mL | inhibition in vivo at 60 mg/kg (Rattus norvegicus [10]): 33% | inhibition [11]: < 50% | inhibition [12]: < 50% | inhibition [13]: < 50% | inhibition [14]: < 50% | inhibition [15]: < 50% | inhibition [16]: < 50% | inhibition [17]: < 50% | inhibition [18]: < 50% | inhibition [19]: < 50% | inhibition [20]: < 50% | inhibition [21]: < 50% | inhibition [22]: < 50% | inhibition [23]: < 50% | inhibition [24]: < 50% | inhibition [25]: < 50% | inhibition [26]: < 50% | inhibition [27]: < 50% | inhibition [28]: < 50% | inhibition [29]: < 50% | inhibition [30]: < 50% | inhibition [31]: < 50% | inhibition [32]: < 50% | inhibition [33]: < 50% | inhibition [34]: < 50% | inhibition [35]: < 50% | inhibition [36]: Active | inhibition [37]: Active

Cc1cc(OCc2ccc(F)cc2F)c(Br)c(=O)n1-c1ccc(C(N)=O)cc1
IC50 [1]: 122 nM

CNC(=O)c1cccc(-n2c(C)cc(OCc3ccc(F)cc3F)c(Br)c2=O)c1
IC50 [1]: 17 nM | IC50 (PBMC): 45 nM | remaining at 0.75 h, 2 µM [2]: 95% | remaining at 0.75 h, 2 µM [3]: 92% | clearance [4]: 8.1 mL/min/kg | half-life [5]: 186 min | bioavailability [6]: 3% | inhibition in vivo at 5 mg/kg (Rattus norvegicus [7]): 70% | solubility [8]: < 10 µg/mL

Cc1cc(OCc2ccc(F)cc2F)c(Br)c(=O)n1-c1cccc(C(=O)N(C)C)c1
IC50 [1]: 102 nM

Cc1cc(OCc2ccc(F)cc2F)c(Br)c(=O)n1-c1c(F)cc(N2CCN(C)CC2)cc1F
IC50 [1]: 14 nM

Cc1cc(OCc2ccc(F)cc2F)c(Br)c(=O)n1-c1c(F)cc(OCCO)cc1F
IC50 [1]: 7 nM | IC50 (PBMC): 61 nM | remaining at 0.75 h, 2 µM [2]: 87% | remaining at 0.75 h, 2 µM [3]: 96% | inhibition in vivo at 5 mg/kg (Rattus norvegicus [7]): 44%

Cc1cc(OCc2ccc(F)cc2F)c(Br)c(=O)n1-c1ccc(CNC(N)=O)cc1
IC50 [1]: 142 nM

Cc1cc(OCc2ccc(F)cc2F)c(Br)c(=O)n1-c1c(Cl)cccc1Cl
IC50 [1]: 1 nM

Cc1cc(OCc2ccc(F)cc2F)c(Br)c(=O)n1-c1c(F)cc(N(C)C)cc1F
IC50 [1]: 8 nM
